Converted amounts (≈) assume the structure as drawn.
Tests used:
Candida tropicalis = test: Antifungal activity against Candida tropicalis after 24 to 72 hrs by broth microdilution method; type: functional
Method in brief: (§1)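 Broth microdilution MIC per CLSI M27-A3 (yeasts) or M38-A2 (molds). RPMI 1640 with L-glutamine, without bicarbonate, buffered to pH 7.0 with 0.165 M MOPS. Final test range for the compounds was 0.175–87.5 μM. Incubation at 35°C with visual reading at 24–72 h. MIC was the lowest concentration giving 100% inhibition versus the growth control (azoles 50% or 100%, by organism). Each isolate was run in duplicate in two independent experiments.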

Clavispora lusitaniae = test: Antifungal activity against Candida lusitaniae after 24 to 72 hrs by broth microdilution method; type: functional; method in brief: as §1
[1] = tested on: Cryptococcus gattii species complex; test: Antifungal activity against Cryptococcus gattii after 24 to 72 hrs by broth microdilution method; type: functional, Cryptococcus bacillisporus; method in brief: as §1
Candida parapsilosis = test: Antifungal activity against Candida parapsilosis after 24 to 72 hrs by broth microdilution method; type: functional; conditions: Lodderomyces parapsilosis; method in brief: as §1
[2] = tested on: Meyerozyma guilliermondii; test: Antifungal activity against Candida guilliermondii after 24 to 72 hrs by broth microdilution method; type: functional; method in brief: as §1
Nakaseomyces glabratus = test: Antifungal activity against Candida glabrata after 24 to 72 hrs by broth microdilution method; type: functional; method in brief: as §1
Candida albicans = test: Antifungal activity against Candida albicans after 24 to 72 hrs by broth microdilution method; type: functional
Method in brief: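 CLSI M27-A3 broth microdilution for yeasts in RPMI 1640 with L-glutamine and no bicarbonate, buffered with 0.165 M MOPS to pH 7.0. Compounds were dissolved in water and tested at 0.175–87.5 μM final, 35°C. MIC was read visually at 24–72 h as 100% inhibition versus growth control. For MFC, 30 μl from clear wells went onto SDA at 35°C for 48–72 h, reading the lowest concentration without colonies. Duplicates, two independent runs.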

Pichia kudriavzevii = test: Antifungal activity against Candida krusei after 24 to 72 hrs by broth microdilution method; type: functional; method in brief: as §1
Candida dubliniensis = test: Antifungal activity against Candida dubliniensis after 24 to 72 hrs by broth microdilution method; type: functional; method in brief: as §1
Cryptococcus neoformans = test: Antifungal activity against Cryptococcus neoformans after 24 to 72 hrs by broth microdilution method; type: functional; method in brief: as §1

Compound CC[C@H](C)C[C@H](C)CCCCCCCCC(=O)N[C@H]1C[C@@H](O)[C@@H](NCCN)NC(=O)[C@@H]2[C@@H](O)CCN2C(=O)[C@H]([C@H](O)CCN)NC(=O)[C@H]([C@H](O)[C@@H](O)c2ccc(O)cc2)NC(=O)[C@@H]2C[C@@H](O)CN2C(=O)[C@H]([C@@H](C)O)NC1=O [CASPOFUNGIN] has an MIC (Candida tropicalis) of 0.14 µg/mL (≈ 0.128 µM), an MIC50 (Candida tropicalis) of 0.125 µg/mL (≈ 0.114 µM) and an MIC90 (Candida tropicalis) of 0.25 µg/mL (≈ 0.229 µM). It also gave an MIC (Clavispora lusitaniae) of 0.54 µg/mL (≈ 0.494 µM), an MIC50 (Clavispora lusitaniae) of 0.5 µg/mL (≈ 0.457 µM) and an MIC90 (Clavispora lusitaniae) of 1 µg/mL (≈ 0.915 µM). The MIC [1] was 8 µg/mL (≈ 7.32 µM), the MIC50 [1] was 8 µg/mL (≈ 7.32 µM) and the MIC90 [1] was 8 µg/mL (≈ 7.32 µM). It also gave an MIC (Candida parapsilosis) of 0.66 µg/mL (≈ 0.604 µM), an MIC50 (Candida parapsilosis) of 0.5 µg/mL (≈ 0.457 µM) and an MIC90 (Candida parapsilosis) of 1 µg/mL (≈ 0.915 µM). It also gave an MIC [2] of 1.15 µg/mL (≈ 1.05 µM), an MIC50 [2] of 1 µg/mL (≈ 0.915 µM) and an MIC90 [2] of 2 µg/mL (≈ 1.83 µM). The MIC (Nakaseomyces glabratus) was 0.19 µg/mL (≈ 0.174 µM), the MIC50 (Nakaseomyces glabratus) was 0.125 µg/mL (≈ 0.114 µM) and the MIC90 (Nakaseomyces glabratus) was 0.25 µg/mL (≈ 0.229 µM). The MIC (Candida albicans) was 0.12 µg/mL (≈ 0.11 µM), the MIC50 (Candida albicans) was 0.14 µg/mL (≈ 0.128 µM) and the MIC90 (Candida albicans) was 0.27 µg/mL (≈ 0.247 µM). The MIC (Pichia kudriavzevii) was 0.31 µg/mL (≈ 0.284 µM), the MIC50 (Pichia kudriavzevii) was 0.25 µg/mL (≈ 0.229 µM) and the MIC90 (Pichia kudriavzevii) was 0.5 µg/mL (≈ 0.457 µM). It also gave an MIC (Candida dubliniensis) of 0.07 µg/mL (≈ 0.064 µM), an MIC50 (Candida dubliniensis) of 0.06 µg/mL (≈ 0.0549 µM) and an MIC90 (Candida dubliniensis) of 0.125 µg/mL (≈ 0.114 µM). For the same compound, the MIC (Cryptococcus neoformans) was 8 µg/mL (≈ 7.32 µM), the MIC50 (Cryptococcus neoformans) was 8 µg/mL (≈ 7.32 µM) and the MIC90 (Cryptococcus neoformans) was 8 µg/mL (≈ 7.32 µM).
Compound C[C@@H]1[C@H](O)[C@@H](C)/C=C/C=C/C=C/C=C/C=C/C=C/C=C/[C@H](O[C@@H]2O[C@H](C)[C@@H](O)[C@H](N)[C@@H]2O)C[C@@H]2O[C@](O)(C[C@@H](O)C[C@@H](O)[C@H](O)CC[C@@H](O)C[C@@H](O)CC(=O)O[C@H]1C)C[C@H](O)[C@H]2C(=O)O [AMPHOTERICIN B] has an MIC (Candida tropicalis) of 0.22 µg/mL (≈ 0.238 µM), an MIC50 (Candida tropicalis) of 0.25 µg/mL (≈ 0.271 µM) and an MIC90 (Candida tropicalis) of 0.5 µg/mL (≈ 0.541 µM). It also gave an MIC (Clavispora lusitaniae) of 0.12 µg/mL (≈ 0.13 µM), an MIC50 (Clavispora lusitaniae) of 0.125 µg/mL (≈ 0.135 µM) and an MIC90 (Clavispora lusitaniae) of 0.25 µg/mL (≈ 0.271 µM). It also gave an MIC [1] of 0.19 µg/mL (≈ 0.206 µM), an MIC50 [1] of 0.25 µg/mL (≈ 0.271 µM) and an MIC90 [1] of 0.25 µg/mL (≈ 0.271 µM). For the same compound, the MIC (Candida parapsilosis) was 0.28 µg/mL (≈ 0.303 µM), the MIC50 (Candida parapsilosis) was 0.25 µg/mL (≈ 0.271 µM) and the MIC90 (Candida parapsilosis) was 0.5 µg/mL (≈ 0.541 µM). The MIC [2] was 0.15 µg/mL (≈ 0.162 µM), the MIC50 [2] was 0.125 µg/mL (≈ 0.135 µM) and the MIC90 [2] was 0.25 µg/mL (≈ 0.271 µM). It also gave an MIC (Nakaseomyces glabratus) of 0.18 µg/mL (≈ 0.195 µM), an MIC50 (Nakaseomyces glabratus) of 0.125 µg/mL (≈ 0.135 µM) and an MIC90 (Nakaseomyces glabratus) of 0.25 µg/mL (≈ 0.271 µM). The MIC (Candida albicans) was 0.2 µg/mL (≈ 0.216 µM), the MIC50 (Candida albicans) was 0.25 µg/mL (≈ 0.271 µM) and the MIC90 (Candida albicans) was 0.5 µg/mL (≈ 0.541 µM). The MIC (Pichia kudriavzevii) was 0.22 µg/mL (≈ 0.238 µM), the MIC50 (Pichia kudriavzevii) was 0.25 µg/mL (≈ 0.271 µM) and the MIC90 (Pichia kudriavzevii) was 0.5 µg/mL (≈ 0.541 µM). It also gave an MIC (Candida dubliniensis) of 0.1 µg/mL (≈ 0.108 µM), an MIC50 (Candida dubliniensis) of 0.125 µg/mL (≈ 0.135 µM) and an MIC90 (Candida dubliniensis) of 0.125 µg/mL (≈ 0.135 µM). For the same compound, the MIC (Cryptococcus neoformans) was 0.19 µg/mL (≈ 0.206 µM), the MIC50 (Cryptococcus neoformans) was 0.25 µg/mL (≈ 0.271 µM) and the MIC90 (Cryptococcus neoformans) was 0.5 µg/mL (≈ 0.541 µM).
C[C@@H](c1ncncc1F)[C@](O)(Cn1cncn1)c1ccc(F)cc1F [VORICONAZOLE] gave an MIC (Candida tropicalis) of 0.07 µg/mL (≈ 0.2 µM), an MIC50 (Candida tropicalis) of 0.125 µg/mL (≈ 0.358 µM) and an MIC90 (Candida tropicalis) of 0.25 µg/mL (≈ 0.716 µM). It also gave an MIC (Clavispora lusitaniae) of 0.02 µg/mL (≈ 0.0573 µM), an MIC50 (Clavispora lusitaniae) of 0.03 µg/mL (≈ 0.0859 µM) and an MIC90 (Clavispora lusitaniae) of 0.16 µg/mL (≈ 0.458 µM). It also gave an MIC [1] of 0.05 µg/mL (≈ 0.143 µM), an MIC50 [1] of 0.06 µg/mL (≈ 0.172 µM) and an MIC90 [1] of 0.06 µg/mL (≈ 0.172 µM). It also gave an MIC (Candida parapsilosis) of 0.043 µg/mL (≈ 0.123 µM), an MIC50 (Candida parapsilosis) of 0.06 µg/mL (≈ 0.172 µM) and an MIC90 (Candida parapsilosis) of 0.06 µg/mL (≈ 0.172 µM). It also gave an MIC [2] of 0.124 µg/mL (≈ 0.355 µM), an MIC50 [2] of 0.125 µg/mL (≈ 0.358 µM) and an MIC90 [2] of 0.25 µg/mL (≈ 0.716 µM). The MIC (Nakaseomyces glabratus) was 0.41 µg/mL (≈ 1.17 µM), the MIC50 (Nakaseomyces glabratus) was 0.25 µg/mL (≈ 0.716 µM) and the MIC90 (Nakaseomyces glabratus) was 4 µg/mL (≈ 11.5 µM). The MIC (Candida albicans) was 0.04 µg/mL (≈ 0.115 µM), the MIC50 (Candida albicans) was 0.01 µg/mL (≈ 0.0286 µM) and the MIC90 (Candida albicans) was 0.17 µg/mL (≈ 0.487 µM). For the same compound, the MIC (Pichia kudriavzevii) was 0.41 µg/mL (≈ 1.17 µM), the MIC50 (Pichia kudriavzevii) was 0.25 µg/mL (≈ 0.716 µM) and the MIC90 (Pichia kudriavzevii) was 1 µg/mL (≈ 2.86 µM). For the same compound, the MIC (Candida dubliniensis) was 0.011 µg/mL (≈ 0.0315 µM), the MIC50 (Candida dubliniensis) was 0.008 µg/mL (≈ 0.0229 µM) and the MIC90 (Candida dubliniensis) was 0.016 µg/mL (≈ 0.0458 µM). For the same compound, the MIC (Cryptococcus neoformans) was 0.04 µg/mL (≈ 0.115 µM), the MIC50 (Cryptococcus neoformans) was 0.03 µg/mL (≈ 0.0859 µM) and the MIC90 (Cryptococcus neoformans) was 0.125 µg/mL (≈ 0.358 µM).
